This is an account of results in ChEMBL document CHEMBL3822375, “Preclinical Characterization of 3β-(N-Acetyl l-cysteine methyl ester)-2aβ,3-dihydrogaliellalactone (GPA512), a Prodrug of a Direct STAT3 Inhibitor for the Treatment of Prostate Cancer” (J Med Chem, 2016).

The Tmax is the time from dosing to the highest level. As usually defined, the Cmax is the peak of the concentration-time curve. Usually half-life stands for how long it takes for the measured level to halve. What is called IC50 is the point on the concentration scale where inhibition reaches its midpoint. The low end stands for inhibition by little substance, the high end for a need for much substance.

Structures are written as SMILES.

The subject of data set [1] is Mus musculus. In words: Tmax in mouse plasma assessed as galiellalactone level at 10 mg/kg, po by LC-MS/MS analysis. It counts as ADME, organism-based. Particulars: in vivo.
The test system of data set [2] is Mus musculus. In words: Cmax in mouse plasma assessed as galiellalactone level at 10 mg/kg, po by LC-MS/MS analysis. To be noted: in vivo. On the set-up: dose 10 mg/kg, route oral. The data set is classed as ADME, organism-based. In a few lines: (§1)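 Single dose to mice; oral, iv or ip as listed, in 5% DMSO/50 mM citrate buffer pH 4.0 (dosing solutions 0.5, 2 or 5 mg/mL). Oral dosing at 20 mL/kg. Terminal blood under barbiturate anaesthesia at eight time-points to 8 h, n=3 mice per time-point, EDTA plasma. Acetonitrile precipitation with internal standard, LC-MS/MS against plasma calibration lines. Non-compartmental analysis on mean data, trapezoidal AUC.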

In data set [3] the test system is Mus musculus. Kind of data set: AUC (0 to infinity) in mouse plasma assessed as galiellalactone level at 10 mg/kg, po by LC-MS/MS analysis. It counts as ADME, organism-based. On the set-up: dose 10 mg/kg, route oral, time infinity. To be noted: in vivo. In a few lines:
as §1

Data set [4] is described as follows: Chemical stability of the compound in phosphate buffer saline assessed as half life at 10 uM at pH 7.4 by LC-MS/MS analysis. The data set is classed as physicochemical. To be noted: phosphate buffered saline. In a few lines:
(§2)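 Compound diluted from DMSO (or methanol) stock to 10 µM, 2% solvent final, n=2. Matrix was 0.1 M PBS pH 7.4, or […] HCl with 2 mg/mL NaCl adjusted to pH 1.2. Mixed on a shaker; sampled at nominal 5, 15, 30 and 60 min plus T=0. LC-MS/MS with internal standard; % remaining relative to T=0. Formation of parent also monitored.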

In data set [5] the test system is Mus musculus. Kind of data set: Apparent half life in mouse plasma assessed as galiellalactone level at 10 mg/kg, po by LC-MS/MS analysis. It counts as ADME, organism-based. To be noted: in vivo. Summed up: as §1
In data set [6] the test system is Mus musculus. Kind of data set: AUC (0 to t) in mouse plasma assessed as galiellalactone level at 10 mg/kg, po by LC-MS/MS analysis. Particulars: in vivo. The data set is classed as ADME, organism-based. Summed up: as §1
The nature of data set [7]: Antiproliferative activity against human DU145 cells after 72 hrs by WST-1 proliferation assay. It counts as functional, cell-based. To be noted: DU-145, 72 h. In a few lines: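 Cells in RPMI-1640 (DU145, LNCaP, LNCaP-IL6+) or HAM's F-12 (PC3) with 10% FBS. DU145 and LNCaP-IL6+ seeded at 2 000 cells/well, LNCaP and PC3 at 5 000 cells/well, adhered 24 h, then exposed to compound for 72 h. WST-1 absorbance read at 450 nm with 630 nm reference. Background subtracted; expressed as percent of untreated cells.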
(Formazan colour is commonly taken as a measure of viable cells.)

A short description of data set [8]: Half life of compound in acidic buffer at pH 1.2 at 10 uM by LC-MS analysis. The data set is classed as physicochemical. In a few lines: as §2
A further data set deals with Hepatocyte. Kind of data set: Drug level in mouse hepatocytes treated with 3-beta-(N-Acetyl-L-cysteine methyl ester)-2a-beta,3-dihydrogaliellalactone measured after 2 hrs by UPLC-MS analysis. The data set is classed as ADME, cell-based. In a few lines:
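Cryopreserved mouse hepatocytes in Celsis InVitro HI medium, pH 7.4, 37 °C, with 10 µM initial compound from DMSO stock. Sampled at 0 and 120 min, quenched with an equal volume of acetonitrile, analysed by UPLC/Q-TOF-MS. Viability checked by Trypan blue.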

Take `COC(=O)[C@H](CS[C@H]1C2C(=O)O[C@@H]3CC[C@H](C[C@@H]1C)[C@]23O)NC(=O)[C@@H](N)C(C)C` (stereo not given in full): the Tmax with Mus musculus [1] was 0.5 h. Further, the Cmax in the data set with Mus musculus [2] was determined as 949 ng/mL. Moreover, the AUC in the data set with Mus musculus [3] amounted to 101 µg/mL/min. The half-life at 10 µM in [4] amounted to 1.1 h. Besides, in the data set on Mus musculus [5], the “t1/2(app)” value is 2.15 h. The AUCt in the data set with Mus musculus [6] turned out to be 97 µg/mL/min.

`C[C@H]1C[C@H]2CC[C@H]3OC(=O)C([C@@H]1SC[C@H](NC(=O)CC[C@H](N)C(=O)O)C(=O)NCC(=O)O)[C@@]23O` (stereo not given in full) displayed an IC50 in data set [7] of 6.14 µM. In addition, the half-life at 10 µM in data set [4] is greater than 2.5 h.

Turning to `COC(=O)[C@H](CS[C@H]1C2C(=O)O[C@@H]3CC[C@H](C[C@@H]1C)[C@]23O)NC(=O)c1ccccc1F` (stereo not given in full), the Tmax in the data set with Mus musculus [1] is 0.25 h. In addition, the maximum concentration (Cmax) with Mus musculus [2] was 57 ng/mL. In addition, the AUC in the data set with Mus musculus [3] stood at 11 µg/mL/min. Besides, the “t1/2(app)” value in the data set on Mus musculus [5] came to 3.15 h. The AUCt with Mus musculus [6] was found to be 7.8 µg/mL/min.

As for `COC(=O)[C@@H](N)CS[C@H]1C2C(=O)O[C@@H]3CC[C@H](C[C@@H]1C)[C@]23O` (stereo not given in full), in the data set on Mus musculus [1], the Tmax turned out to be 0.5 h. The highest concentration (Cmax) in the data set with Mus musculus [2] worked out at 788 ng/mL. Further, half-maximal inhibition in data set [7] (IC50) required 4.51 µM. Further, the AUC in the data set on Mus musculus [3] was determined as 102 µg/mL/min. In addition, the half-life at 10 µM in data set [4] was 0.367 h; in data set [8], greater than 2.5 h. Moreover, in the data set on Mus musculus [5], the “t1/2(app)” value was determined as 4.63 h. The AUCt in the data set on Mus musculus [6] came to 85 µg/mL/min.

For `COC(=O)[C@H](CS[C@H]1C2C(=O)O[C@@H]3CC[C@H](C[C@@H]1C)[C@]23O)NC(=O)C(C)C` (stereo not given in full), in the data set with Mus musculus [1], the Tmax was determined as 0.5 h. The Cmax with Mus musculus [2] came to 303 ng/mL. Moreover, in the data set with Mus musculus [3], the AUC was determined as 21 µg/mL/min. Further, the half-life at 10 µM in data set [4] is greater than 2.5 h. In the data set with Mus musculus [5], the “t1/2(app)” value amounted to 4.23 h. Also, the AUCt with Mus musculus [6] is 15 µg/mL/min.

With `C[C@H]1C[C@H]2CC[C@H]3OC(=O)C([C@@H]1SCc1ccccc1)[C@@]23O` (stereo not given in full), in data set [7], the IC50 stood at 9.68 µM. Besides, in [4], the half-life at 10 µM was greater than 2.5 h.

Turning to `C[C@H]1C[C@H]2CC[C@H]3OC(=O)C([C@@H]1SCCS(=O)(=O)O)[C@@]23O` (stereo not given in full), in data set [7], the IC50 worked out at 11.4 µM. Further, the half-life at 10 µM in [4] was greater than 2.5 h.

Take `CCOC(=O)[C@H](CS[C@H]1C2C(=O)O[C@@H]3CC[C@H](C[C@@H]1C)[C@]23O)NC(C)=O` (stereo not given in full): the Tmax in the data set with Mus musculus [1] stood at 0.5 h. Besides, the Cmax in the data set on Mus musculus [2] is 263 ng/mL. Moreover, the AUC in the data set with Mus musculus [3] is 22 µg/mL/min. The “t1/2(app)” value in the data set with Mus musculus [5] worked out at 1.08 h. For the same compound, the AUCt in the data set with Mus musculus [6] came out at 20 µg/mL/min.

With `COC(=O)[C@H](CCS[C@H]1C2C(=O)O[C@@H]3CC[C@H](C[C@@H]1C)[C@]23O)NC(C)=O` (stereo not given in full), the time of peak concentration (Tmax) in the data set on Mus musculus [1] came out at 0.25 h. The Cmax in the data set on Mus musculus [2] was found to be 1102 ng/mL. The AUC in the data set with Mus musculus [3] came out at 155 µg/mL/min. Besides, in the data set with Mus musculus [5], the “t1/2(app)” value stood at 1.8 h. Further, the AUCt in the data set on Mus musculus [6] came out at 150 µg/mL/min.

With `CC(=O)N[C@@H](CS[C@H]1C2C(=O)O[C@@H]3CC[C@H](C[C@@H]1C)[C@]23O)C(N)=O` (stereo not given in full), the IC50 in data set [7] came out at 9.2 µM. Further, the half-life at 10 µM in data set [4] was greater than 2.5 h.

With `C[C@H]1C[C@H]2CC[C@H]3OC(=O)C([C@@H]1Sc1ccccc1)[C@@]23O` (stereo not given in full), the Tmax in the data set with Mus musculus [1] is 0.25 h. Further, the Cmax in the data set on Mus musculus [2] came out at 478 ng/mL. In addition, the AUC with Mus musculus [3] turned out to be 41 µg/mL/min. Besides, in the data set with Mus musculus [5], the “t1/2(app)” value was 3.17 h. In the data set with Mus musculus [6], the AUCt was found to be 36 µg/mL/min.

As for `COC(=O)[C@H](CS[C@H]1C2C(=O)O[C@@H]3CC[C@H](C[C@@H]1C)[C@]23O)NC(=O)OC(C)(C)C` (stereo not given in full), the Tmax with Mus musculus [1] came out at 0.25 h. In addition, the Cmax with Mus musculus [2] was 52 ng/mL. Further, in the data set with Mus musculus [3], the AUC worked out at 17 µg/mL/min. In addition, the half-life at 10 µM in [4] was greater than 2.5 h. Moreover, the “t1/2(app)” value in the data set with Mus musculus [5] was found to be 5.8 h. In the data set on Mus musculus [6], the AUCt is 11 µg/mL/min.

`C[C@H]1C[C@H]2CC[C@H]3OC(=O)C([C@@H]1SC[C@H](N)C(=O)O)[C@@]23O` (stereo not given in full) yielded an IC50 in [7] of 2.66 µM. The half-life at 10 µM in [4] is 0.233 h; in [8] it was greater than 2.5 h.

Turning to `CC(=O)N[C@@H](CS[C@H]1C2C(=O)O[C@@H]3CC[C@H](C[C@@H]1C)[C@]23O)C(=O)O` (stereo not given in full), the half-life at 10 µM is 0.9 h in [4] and 1.9 h in data set [8]. Besides, the Drug metabolism result with Hepatocyte is listed as “metabolite_detected”.
